{"source": "PubChem BioAssay AID624062", "about": "(Broad Institute, 2012)", "tested_on": "S. cerevisiae W303 JC-1 mitochondrial potential, flow cytometry", "assay": "mitochondrial membrane depolarization in S. cerevisiae, mechanism study for antifungal respiration inhibitor project, flow cytometry, single point, powder samples (AID 624062)", "conditions": "hits give high values", "method_in_brief": "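Test system: S. cerevisiae W303-1a yeast; medium: SD-CSM growth medium containing 2% glucose; measured by: flow cytometry, 488 nm excitation, JC-1 red FL2 and green FL1; reagent: JC-1 dye at 1 µg/mL; schedule: 4 h compound treatment at 30 °C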", "note": "Inconclusive results are not listed."}
{"smiles": "CCOC(=O)N1C(=O)C2(CCCCC2)N(c2ccc(C)cc2)C1=S", "values": [{"measurement": "mitochondrial depolarization score", "value": 18.6}]}
